Laboratory results: ChEMBL document CHEMBL1131317, “Antitumor agents. 181. Synthesis and biological evaluation of 6,7,2',3',4'-substituted-1,2,3,4-tetrahydro-2-phenyl-4-quinolones as a new class of antimitotic antitumor agents” (J Med Chem, 1998)
Values after ≈ are worked out from the molar mass of the structure shown.

How the values were obtained:
[1] = test system: A549; assay: Cytotoxicity against human lung carcinoma cells (A-549) using SRB assay.; type: functional; details: read-out: ED50 (the source's name)
Summary of the method: (§1)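 Cells grown at 37 °C in RPMI-1640 with 10% FBS and 100 µg/mL kanamycin, humidified 5% CO2. Seeding density set per line so control A562 reads 1-2.5. Drug given from DMSO stocks, final DMSO ≤2% (v/v), for 3 days. SRB stain, absorbance at 562 nm. […] Triplicates.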

[2] = test system: CAKI-1; assay: Cytotoxicity against human renal cancer cells (CAKI-1) using SRB assay.; type: functional; details: read-out: ED50 (the source's name); summary of the method: as §1
[3] = test system: HCT-8; assay: Cytotoxicity against human ileocecal carcinoma cells (HCT-8) using SRB assay.; type: functional; details: read-out: ED50 (the source's name); summary of the method: as §1
[4] = test system: KB; assay: Cytotoxicity against human epidermoid carcinoma of the nasopharyngeal cells (KB) using SRB assay.; type: functional; details: read-out: ED50 (the source's name); summary of the method: as §1
[5] = test system: MCF7; assay: Cytotoxicity against human breast cancer cells (MCF-7) using SRB assay.; type: functional; details: read-out: ED50 (the source's name); summary of the method: as §1
[6] = test system: SK-MEL-2; assay: The compound was tested for the cytotoxicity for the cell lines of human melanoma cancer (SKMEL-2) using SRB assay.; type: functional; details: read-out: ED50 (the source's name); summary of the method: as §1
[7] = molecular target: Tubulin (Bos taurus, UniProt Q6B856+Q862L2+Q862F3); assay: Inhibition of bovine brain tubulin polymerization (ITP).
[8] = molecular target: T1, Tubulin (Bos taurus) (UniProt Q6B856+Q862L2+Q862F3); assay: % inhibition of [3H]colchicine binding to bovine brain tubulin at a concentration of 5 uM
Summary of the method: (§2)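 [3H]colchicine at 5 µM incubated with 1 µM tubulin. Inhibitor present at the stated concentration (5 or 1 µM). Result given as % inhibition of colchicine binding ± SD.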

[9] = molecular target: T1, Tubulin (Bos taurus); assay: The compound was tested for the % inhibition of [3H]colchicine binding to bovine brain tubulin at a concentration of 1 uM; summary of the method: as §2

| SMILES | EC50 [1] | EC50 [2] | EC50 [3] | EC50 [4] | EC50 [5] | EC50 [6] | IC50 [7] | inhibition [8] | inhibition [9] |
| --- | --- | --- | --- | --- | --- | --- | --- | --- | --- |
| O=C1CC(c2ccccc2)Nc2ccccc21 (configuration not stated) [Aza-flavanone] | 0.013 µg/mL (≈ 0.0582 µM) | 0.013 µg/mL (≈ 0.0582 µM) | 0.013 µg/mL (≈ 0.0582 µM) | 0.07 µg/mL (≈ 0.314 µM) | 0.13 µg/mL (≈ 0.582 µM) | 0.13 µg/mL (≈ 0.582 µM) | 2700 nM | – | – |
| O=C1C[C@@H](c2ccccc2F)Nc2cc3c(cc21)OCO3 | 0.18 µg/mL (≈ 0.631 µM) | 1 µg/mL (≈ 3.51 µM) | 0.09 µg/mL (≈ 0.315 µM) | 0.08 µg/mL (≈ 0.28 µM) | 0.1 µg/mL (≈ 0.351 µM) | – | 560 nM | 51% | – |
| COc1cccc(-c2cc(O)c3ccccc3n2)c1 | – | – | – | – | – | – | 1500 nM | – | – |
| COc1cc2c(c(OC)c1OC)-c1ccc(OC)c(=O)cc1[C@@H](NC(C)=O)CC2 [COLCHICINE] | 0.002 µg/mL (≈ 0.00501 µM) | 0.4 µg/mL (≈ 1 µM) | 0.016 µg/mL (≈ 0.0401 µM) | 0.002 µg/mL (≈ 0.00501 µM) | > 0.4 µg/mL | 0.008 µg/mL (≈ 0.02 µM) | – | – | – |
| CC(NC(=O)C(=O)N/N=C1\C[C@@H](c2ccccc2F)Nc2cc3c(cc21)OCO3)c1ccccc1 (some centres not stated) | 13 µg/mL (≈ 27.4 µM) | > 25 µg/mL | 2.1 µg/mL (≈ 4.43 µM) | 18 µg/mL (≈ 37.9 µM) | 8.5 µg/mL (≈ 17.9 µM) | – | > 40000 nM | – | – |
| COc1cccc([C@H]2C/C(=N\NC(=O)C(=O)NC(C)c3ccccc3)c3ccccc3N2)c1 (some centres not stated) | > 25 µg/mL | > 25 µg/mL | > 25 µg/mL | > 25 µg/mL | > 25 µg/mL | – | > 40000 nM | – | – |
| COc1cccc(C2CC(=O)c3cc4c(cc3N2)OCO4)c1 (configuration not stated) | 0.04 µg/mL (≈ 0.135 µM) | 0.06 µg/mL (≈ 0.202 µM) | 0.04 µg/mL (≈ 0.135 µM) | 0.02 µg/mL (≈ 0.0673 µM) | 0.04 µg/mL (≈ 0.135 µM) | 0.06 µg/mL (≈ 0.202 µM) | 820 nM | 60% | – |
| O=C1C[C@H](c2ccccc2F)Nc2cc3c(cc21)OCO3 | 0.6 µg/mL (≈ 2.1 µM) | 1.25 µg/mL (≈ 4.38 µM) | 0.5 µg/mL (≈ 1.75 µM) | 0.43 µg/mL (≈ 1.51 µM) | 0.85 µg/mL (≈ 2.98 µM) | – | 12000 nM | – | – |
| COc1cccc([C@H]2C/C(=N\NC(=O)C(=O)NC(C)c3ccccc3)c3cc4c(cc3N2)OCO4)c1 (some centres not stated) | 11.5 µg/mL (≈ 23.6 µM) | > 25 µg/mL | 1.5 µg/mL (≈ 3.08 µM) | 12 µg/mL (≈ 24.7 µM) | 6.3 µg/mL (≈ 12.9 µM) | – | > 40000 nM | – | – |
| COc1ccccc1C1CC(=O)c2ccccc2N1 (configuration not stated) | 6 µg/mL (≈ 23.7 µM) | 25 µg/mL (≈ 98.7 µM) | 6 µg/mL (≈ 23.7 µM) | 1.8 µg/mL (≈ 7.11 µM) | 6.5 µg/mL (≈ 25.7 µM) | 12.5 µg/mL (≈ 49.3 µM) | > 40000 nM | – | – |
| CC(NC(=O)C(=O)N/N=C1\C[C@H](c2ccccc2F)Nc2cc3c(cc21)OCO3)c1ccccc1 (some centres not stated) | 9 µg/mL (≈ 19 µM) | 18 µg/mL (≈ 37.9 µM) | 9 µg/mL (≈ 19 µM) | 10 µg/mL (≈ 21.1 µM) | 25 µg/mL (≈ 52.7 µM) | – | > 40000 nM | – | – |
| O=C1CC(c2ccc(F)cc2)Nc2cc3c(cc21)OCO3 (configuration not stated) | 1 µg/mL (≈ 3.51 µM) | 0.8 µg/mL (≈ 2.8 µM) | 0.4 µg/mL (≈ 1.4 µM) | 0.3 µg/mL (≈ 1.05 µM) | 0.4 µg/mL (≈ 1.4 µM) | 0.2 µg/mL (≈ 0.701 µM) | 2000 nM | – | – |
| COc1cccc([C@H]2CC(=O)c3cc4c(cc3N2)OCO4)c1 | 0.09 µg/mL (≈ 0.303 µM) | 0.25 µg/mL (≈ 0.841 µM) | 0.08 µg/mL (≈ 0.269 µM) | 0.07 µg/mL (≈ 0.235 µM) | 0.12 µg/mL (≈ 0.404 µM) | – | 2300 nM | – | – |
| COc1cccc([C@@H]2CC(=O)c3ccccc3N2)c1 | 0.15 µg/mL (≈ 0.592 µM) | 0.15 µg/mL (≈ 0.592 µM) | 0.09 µg/mL (≈ 0.355 µM) | 0.12 µg/mL (≈ 0.474 µM) | 0.3 µg/mL (≈ 1.18 µM) | – | 1200 nM | – | – |
| COc1cccc(C2CC(=O)c3ccccc3N2)c1 (configuration not stated) | 0.23 µg/mL (≈ 0.908 µM) | 0.32 µg/mL (≈ 1.26 µM) | 0.12 µg/mL (≈ 0.474 µM) | 0.11 µg/mL (≈ 0.434 µM) | 0.32 µg/mL (≈ 1.26 µM) | 0.2 µg/mL (≈ 0.79 µM) | 3300 nM | – | – |
| COc1cccc([C@@H]2CC(=O)c3cc4c(cc3N2)OCO4)c1 | 0.03 µg/mL (≈ 0.101 µM) | 0.25 µg/mL (≈ 0.841 µM) | 0.02 µg/mL (≈ 0.0673 µM) | 0.02 µg/mL (≈ 0.0673 µM) | 0.03 µg/mL (≈ 0.101 µM) | – | 690 nM | 67% | – |
| COc1cccc([C@@H]2C/C(=N\NC(=O)C(=O)NC(C)c3ccccc3)c3ccccc3N2)c1 (some centres not stated) | 8 µg/mL (≈ 18.1 µM) | 25 µg/mL (≈ 56.5 µM) | 3.8 µg/mL (≈ 8.59 µM) | 8 µg/mL (≈ 18.1 µM) | 8 µg/mL (≈ 18.1 µM) | – | > 40000 nM | – | – |
| COc1cccc(C2CC(=O)c3cc(N4CCCC4)ccc3N2)c1 (configuration not stated) | 0.01 µg/mL (≈ 0.031 µM) | 0.008 µg/mL (≈ 0.0248 µM) | 0.016 µg/mL (≈ 0.0496 µM) | 0.008 µg/mL (≈ 0.0248 µM) | 0.11 µg/mL (≈ 0.341 µM) | 0.016 µg/mL (≈ 0.0496 µM) | 660 nM | 91% | 63% |
| COc1ccc(C2CC(=O)c3ccccc3N2)cc1 (configuration not stated) | > 25 µg/mL | – | > 25 µg/mL | > 25 µg/mL | > 25 µg/mL | – | > 40000 nM | – | – |
| COc1cccc(-c2cc(O)c3cc4c(cc3n2)OCO4)c1 | – | – | – | – | – | – | 740 nM | 33% | – |
| O=C1CC(c2cccc(F)c2)Nc2cc3c(cc21)OCO3 (configuration not stated) | 0.012 µg/mL (≈ 0.0421 µM) | 0.016 µg/mL (≈ 0.0561 µM) | 0.016 µg/mL (≈ 0.0561 µM) | 0.012 µg/mL (≈ 0.0421 µM) | 0.032 µg/mL (≈ 0.112 µM) | 0.016 µg/mL (≈ 0.0561 µM) | 750 nM | 75% | – |
| O=C1CC(c2ccccc2F)Nc2cc3c(cc21)OCO3 (configuration not stated) | 0.08 µg/mL (≈ 0.28 µM) | 1 µg/mL (≈ 3.51 µM) | 0.13 µg/mL (≈ 0.456 µM) | 0.06 µg/mL (≈ 0.21 µM) | 0.06 µg/mL (≈ 0.21 µM) | 0.125 µg/mL (≈ 0.438 µM) | 1100 nM | – | – |
| COc1cccc([C@H]2CC(=O)c3ccccc3N2)c1 | 0.5 µg/mL (≈ 1.97 µM) | 3.8 µg/mL (≈ 15 µM) | 0.5 µg/mL (≈ 1.97 µM) | 0.5 µg/mL (≈ 1.97 µM) | 0.6 µg/mL (≈ 2.37 µM) | – | 7200 nM | – | – |
| COc1cccc(-c2cc(O)c3cc(N4CCCC4)ccc3n2)c1 | – | – | – | – | – | – | 490 nM | 91% | 65% |
| COc1cccc(-c2cc(O)c3cccnc3n2)c1 | – | – | – | – | – | – | 790 nM | 24% | – |
| O=C1CC(c2cccc(Cl)c2)Nc2ccc(N3CCCC3)cc21 (configuration not stated) | 0.09 µg/mL (≈ 0.275 µM) | 0.95 µg/mL (≈ 2.91 µM) | 0.09 µg/mL (≈ 0.275 µM) | 0.05 µg/mL (≈ 0.153 µM) | 0.31 µg/mL (≈ 0.949 µM) | 0.08 µg/mL (≈ 0.245 µM) | 760 nM | 89% | 63% |
| COc1cccc([C@@H]2C/C(=N\NC(=O)C(=O)NC(C)c3ccccc3)c3cc4c(cc3N2)OCO4)c1 (some centres not stated) | 2.4 µg/mL (≈ 4.93 µM) | 12.5 µg/mL (≈ 25.7 µM) | 1 µg/mL (≈ 2.06 µM) | 1.8 µg/mL (≈ 3.7 µM) | 3 µg/mL (≈ 6.17 µM) | – | > 40000 nM | – | – |
